Experimental data published in ChEMBL document CHEMBL3808334, “Synthesis and in vitro evaluation of novel triazine analogues as anticancer agents and their interaction studies with bovine serum albumin” (Eur J Med Chem, 2016).

Experiments:
[1] = test system: SR; assay: Growth inhibition of human SR cells assessed as cell growth at 10^-8 M incubated for 48 hrs by sulforhodamine B assay; assay type: functional; details: read-out: Activity
[2] = Growth inhibition of human OVCAR8 cells incubated for 48 hrs by sulforhodamine B assay; assay type: functional; details: OVCAR-8, 48 h
Procedure, shortened: (§1)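 Cells were plated at 5,000–40,000 per well according to doubling time and preincubated 24 h at 37 °C in 5% CO2; time-zero plates were then TCA-fixed. Five concentrations (10-fold or ½-log dilutions, DMSO stock) were incubated 48 h. Cells were TCA-fixed, stained with 0.4% SRB and read at 515 nm. GI50 was taken where [(Ti−Tz)/(C−Tz)]×100 = 50.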

[3] = test system: NCI-H226; assay: Growth inhibition of human NCI-H226 cells incubated for 48 hrs by sulforhodamine B assay; assay type: functional; details: NCI-H226, 48 h; procedure, shortened: as §1
[4] = Growth inhibition of human RXF393 cells assessed as cell growth at 10^-5 M incubated for 48 hrs by sulforhodamine B assay; assay type: functional; details: RXF 393, 48 h, read-out: Activity
[5] = Growth inhibition of human HOP62 cells assessed as cell growth at 10 uM incubated for 48 hrs by sulforhodamine B assay; assay type: functional; details: HOP-62, 48 h, read-out: Activity
[6] = test system: MDA-MB-468; assay: Growth inhibition of human MDA-MB-468 cells assessed as cell growth at 10 uM incubated for 48 hrs by sulforhodamine B assay; assay type: functional; details: MDA-MB-468, 48 h, read-out: Activity
[7] = Growth inhibition of human SF539 cells assessed as cell growth at 10^-6 M incubated for 48 hrs by sulforhodamine B assay; assay type: functional; details: SF-539, 48 h, read-out: Activity
[8] = test system: NCI-H23; assay: Growth inhibition of human NCI-H23 cells assessed as cell growth at 10^-7 M incubated for 48 hrs by sulforhodamine B assay; assay type: functional; details: NCI-H23, 48 h, read-out: Activity
[9] = Growth inhibition of human LOXIMVI cells incubated for 48 hrs by sulforhodamine B assay; assay type: functional; details: LOX IMVI; procedure, shortened: as §1
[10] = Growth inhibition of human Caki1 cells assessed as cell growth at 10^-4 M incubated for 48 hrs by sulforhodamine B assay; assay type: functional; details: CAKI-1, 48 h, read-out: Activity
Procedure, shortened: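 Cells seeded at 5,000–40,000/well according to doubling time and preincubated 24 h at 37 °C, 5% CO2. Time-zero plates were TCA-fixed. DMSO concentrate was diluted in medium with 50 µg/ml gentamicin to give five concentrations (10-fold or ½ log steps), then exposed 48 h. Cells were TCA-fixed, stained with 0.4% SRB and read at 515 nm. Percent growth was taken against time-zero and control; GI50, TGI and LC50 derived.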

[11] = test system: SK-MEL-2; assay: Growth inhibition of human SK-MEL-2 cells assessed as cell growth at 10^-4 M incubated for 48 hrs by sulforhodamine B assay; assay type: functional; details: SK-MEL-2, 48 h, read-out: Activity
[12] = Growth inhibition of human LOXIMVI cells assessed as cell growth at 10^-5 M incubated for 48 hrs by sulforhodamine B assay; assay type: functional; details: LOX IMVI, read-out: Activity
[13] = test system: 786-0; assay: Growth inhibition of human 786-0 cells assessed as cell growth at 10^-5 M incubated for 48 hrs by sulforhodamine B assay; assay type: functional; details: 786-0, 48 h, read-out: Activity
Procedure, shortened: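 Five-dose assay: five concentrations from 10-fold or ½-log serial dilutions. Cells are plated at 5,000–40,000 per well according to doubling time, grown 24 h, then exposed 48 h at 37 °C, 5% CO₂. Fixed with cold 50% TCA (final addition) for 60 min at 4 °C and stained with 0.4% SRB in 1% acetic acid. Bound dye is solubilized in 10 mM Tris base and read at 515 nm. GI₅₀ is where [(Ti−Tz)/(C−Tz)]×100 = 50, with a time-zero plate as Tz.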

[14] = test system: Malme-3M; assay: Growth inhibition of human MALME-3M cells assessed as cell growth at 10 uM incubated for 48 hrs by sulforhodamine B assay; assay type: functional; details: read-out: Activity
[15] = test system: NCI-H522; assay: Growth inhibition of human NCI-H522 cells assessed as cell growth at 10^-4 M incubated for 48 hrs by sulforhodamine B assay; assay type: functional; details: NCI-H522, 48 h, read-out: Activity
[16] = Growth inhibition of human SNB19 cells assessed as cell growth at 10^-8 M incubated for 48 hrs by sulforhodamine B assay; assay type: functional; details: SNB-19, 48 h, read-out: Activity
[17] = Growth inhibition of human RXF393 cells incubated for 48 hrs by sulforhodamine B assay; assay type: functional; details: RXF 393, 48 h; procedure, shortened: as §1
[18] = Growth inhibition of human PC3 cells assessed as cell growth at 10^-4 M incubated for 48 hrs by sulforhodamine B assay; assay type: functional; details: PC-3, 48 h, read-out: Activity
[19] = Growth inhibition of human renal cancer cells incubated for 48 hrs by sulforhodamine B assay; assay type: functional; details: Cancer cell lines; for CC50: read-out: LC50 (the source's name)
[20] = test system: MDA-MB-231; assay: Growth inhibition of human MDA-MB-231 cells assessed as cell growth at 10^-8 M incubated for 48 hrs by sulforhodamine B assay; assay type: functional; details: MDA-MB-231, 48 h, read-out: Activity
[21] = biological target: Albumin (Bos taurus, UniProt P02769); assay: Binding affinity to bovine serum albumin assessed as enhancement in emission spectra up to 20 uM by fluorescence spectroscopic analysis relative to control; assay type: ADME; details: cattle, isolated protein
Procedure, shortened: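 Fluorescence titration of 10 µM BSA in 0.1 M phosphate buffer pH 7.4 with compound at 0–20 µM, diluted from DMSO stocks. Excitation 280 nm, slit 10 nm, 1 cm quartz cell, 300 K. Changes in the 350 nm Trp emission, new bands near 370–373 nm and isoemissive points are read against BSA alone.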

[22] = test system: K562; assay: Growth inhibition of human K562 cells assessed as cell growth at 10 uM incubated for 48 hrs by sulforhodamine B assay; assay type: functional; details: K562, 48 h, read-out: Activity
[23] = Growth inhibition of human HOP62 cells assessed as cell growth at 10^-7 M incubated for 48 hrs by sulforhodamine B assay; assay type: functional; details: HOP-62, 48 h, read-out: Activity
[24] = test system: U-251; assay: Growth inhibition of human U251 cells assessed as cell growth at 10^-6 M incubated for 48 hrs by sulforhodamine B assay; assay type: functional; details: U-251, 48 h, read-out: Activity
[25] = read-out: LC50 (the source's name)
[26] = read-out: pLC50 (the source's name) (converted)

Sequence of Albumin (P02769 whole entry): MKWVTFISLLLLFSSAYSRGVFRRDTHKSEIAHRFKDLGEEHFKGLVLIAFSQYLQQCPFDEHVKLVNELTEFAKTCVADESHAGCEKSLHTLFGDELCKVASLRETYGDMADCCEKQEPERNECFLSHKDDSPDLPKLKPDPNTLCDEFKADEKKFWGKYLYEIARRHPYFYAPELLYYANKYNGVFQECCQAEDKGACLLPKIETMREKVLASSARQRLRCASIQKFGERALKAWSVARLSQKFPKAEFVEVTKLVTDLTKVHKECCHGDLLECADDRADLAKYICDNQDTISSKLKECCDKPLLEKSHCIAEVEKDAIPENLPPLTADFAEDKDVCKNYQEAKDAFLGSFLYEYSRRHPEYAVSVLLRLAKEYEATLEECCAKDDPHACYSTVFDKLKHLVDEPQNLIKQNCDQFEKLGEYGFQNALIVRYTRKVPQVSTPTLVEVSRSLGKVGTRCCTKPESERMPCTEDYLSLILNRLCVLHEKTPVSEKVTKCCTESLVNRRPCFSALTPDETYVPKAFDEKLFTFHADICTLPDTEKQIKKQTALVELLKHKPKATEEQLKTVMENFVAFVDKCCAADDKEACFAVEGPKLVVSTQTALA

Molecule `c1ccc(-c2nc(Nc3ccc(-c4nc5ccccc5[nH]4)cc3)nc(N3CCOCC3)n2)cc1` has a growth at 0.01 µM [1] of 100%, a GI50 ([2]; read-out: GI50) of 1.72 µM and a CC50 [2, 25] of 6.79 µM. It also gave a TGI ([2]; read-out: TGI) of 3.41 µM, a GI50 ([2]; read-out: pGI50 (converted)) of 1.7 µM and a CC50 [2, 26] of 6.76 µM. The TGI ([2]; read-out: pTGI (converted)) was 3.39 µM, the GI50 ([3]; read-out: GI50) was 2.4 µM and the CC50 [3, 25] was 8.75 µM. For the same molecule, the TGI ([3]; read-out: TGI) was 4.58 µM, the GI50 ([3]; read-out: pGI50 (converted)) was 2.4 µM and the CC50 [3, 26] was 8.71 µM. For the same molecule, the TGI ([3]; read-out: pTGI (converted)) was 4.57 µM, the growth at 10 µM [4] was -63% and the growth at 10 µM [5] was -64.5%. It also gave a growth at 10 µM [6] of -62.7%, a growth at 1 µM [7] of 74% and a growth at 0.1 µM [8] of 95%. For the same molecule, the GI50 ([9]; read-out: GI50) was 0.489 µM, the TGI ([9]; read-out: TGI) was 2.12 µM and the GI50 ([9]; read-out: pGI50 (converted)) was 0.49 µM. For the same molecule, the TGI ([9]; read-out: pTGI (converted)) was 2.14 µM, the growth at 100 µM [10] was -100% and the growth at 100 µM [11] was -83%. For the same molecule, the growth at 10 µM [12] was -61%, the growth at 10 µM [13] was -88% and the growth at 10 µM [14] was -77.3%. The growth at 100 µM [15] was -74%, the growth at 0.01 µM [16] was 98% and the GI50 ([17]; read-out: GI50) was 0.501 µM. For the same molecule, the CC50 [17, 25] was 7.24 µM, the TGI ([17]; read-out: TGI) was 2.12 µM and the GI50 ([17]; read-out: pGI50 (converted)) was 0.501 µM. The CC50 [17, 26] was 7.24 µM, the TGI ([17]; read-out: pTGI (converted)) was 2.14 µM and the growth at 100 µM [18] was -82%. The GI50 [19] was 1.2 µM, the TGI [19] was 2.72 µM and the CC50 [19] was 6.27 µM. The growth at 0.01 µM [20] was 97%, the Activity [21] was 22.78% and the growth at 10 µM [22] was -30.1%. The growth at 0.1 µM [23] was 93% and the growth at 1 µM [24] was 28%.
With `Clc1ccc(-c2nc(Nc3ccc(-c4nc5ccccc5[nH]4)cc3)nc(N3CCOCC3)n2)cc1` the growth at 0.01 µM [1] was 103%, the GI50 ([2]; read-out: GI50) was 1.12 µM and the CC50 [2, 25] was 6.09 µM. It also gave a TGI ([2]; read-out: TGI) of 2.61 µM, a GI50 ([2]; read-out: pGI50 (converted)) of 1.12 µM and a CC50 [2, 26] of 6.03 µM. For the same molecule, the TGI ([2]; read-out: pTGI (converted)) was 2.63 µM, the GI50 ([3]; read-out: GI50) was 2.11 µM and the TGI ([3]; read-out: TGI) was 4.44 µM. For the same molecule, the GI50 ([3]; read-out: pGI50 (converted)) was 2.09 µM, the TGI ([3]; read-out: pTGI (converted)) was 4.47 µM and the growth at 10 µM [4] was -79%. It also gave a growth at 10 µM [5] of -73.9%, a growth at 10 µM [6] of -84% and a growth at 1 µM [7] of 31%. For the same molecule, the growth at 0.1 µM [8] was 92%, the GI50 ([9]; read-out: GI50) was 0.189 µM and the GI50 ([9]; read-out: pGI50 (converted)) was 0.191 µM. The growth at 100 µM [10] was -68%, the growth at 100 µM [11] was -40% and the growth at 10 µM [12] was -70%. It also gave a growth at 10 µM [13] of -87%, a growth at 10 µM [14] of -73.4% and a growth at 100 µM [15] of -41%. For the same molecule, the growth at 0.01 µM [16] was 102%, the GI50 ([17]; read-out: GI50) was 0.222 µM and the TGI ([17]; read-out: TGI) was 0.45 µM. For the same molecule, the GI50 ([17]; read-out: pGI50 (converted)) was 0.224 µM, the TGI ([17]; read-out: pTGI (converted)) was 0.447 µM and the growth at 100 µM [18] was -45%. The GI50 [19] was 1.11 µM, the TGI [19] was 2.25 µM and the CC50 [19] was 5.6 µM. The growth at 0.01 µM [20] was 93%, the Activity [21] was 49.1% and the growth at 10 µM [22] was -100%. The growth at 0.1 µM [23] was 93% and the growth at 1 µM [24] was -56%.
